{
  "source": "paper PMC4394042",
  "about": "(Cell reports, 2015)",
  "key": {"[1]": {"test_system": "Hh signaling in Sufu-/- MEFs", "assay": "Gli1 and Ptc1 mRNA transcripts in Sufu-/- mouse embryonic fibroblasts", "format": "cell-based", "conditions": "10 μM, normalized to GAPDH"}, "[2]": {"test_system": "Hh-target gene Patched (Ptc)-1 expression", "assay": "Whole-mount in situ hybridization for Ptc1 in zebrafish embryos", "format": "in vivo", "conditions": "1 μM; 12 hpf and 48 hpf"}, "[3]": {"test_system": "Hh signaling (Shh-Light2 cells)", "assay": "Gli-luciferase reporter in Shh-Light2 cells stimulated with Shh", "format": "cell-based, mouse", "conditions": "for Shh-responsive Gli-luciferase reporter activity: stimulated with Shh conditioned medium, significant starting at 1 μM", "how_it_was_run": "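Mouse Shh-Light2 Gli-responsive luciferase reporter cells were stimulated with Shh conditioned medium and then treated with increasing concentrations of test compound. Luciferase output was read as relative luciferase units (RLU), n = 4 per condition, reported as mean ± SEM with p-values.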"}, "[4]": {"test_system": "Gli2-driven Gli-Luc activity", "assay": "Gli-Luc activity in cells transiently overexpressing Gli2", "format": "cell-based", "conditions": "transient Gli2 overexpression"}, "[5]": {"test_system": "BMP (Bone Morphogenic Protein) signaling", "assay": "BMP developmental signaling pathway test", "format": "cell-based"}, "[6]": {"test_system": "Hh signaling (Shh-Light2 cells)", "assay": "Gli-Luc reporter stimulated with Smo agonist purmorphamine", "format": "cell-based, mouse", "conditions": "purmorphamine 3 μM; significant starting at 0.5 μM"}, "Smo": {"target": "Smo (Homo sapiens, UniProt Q99835)", "sequence (Q99835 28-787)": "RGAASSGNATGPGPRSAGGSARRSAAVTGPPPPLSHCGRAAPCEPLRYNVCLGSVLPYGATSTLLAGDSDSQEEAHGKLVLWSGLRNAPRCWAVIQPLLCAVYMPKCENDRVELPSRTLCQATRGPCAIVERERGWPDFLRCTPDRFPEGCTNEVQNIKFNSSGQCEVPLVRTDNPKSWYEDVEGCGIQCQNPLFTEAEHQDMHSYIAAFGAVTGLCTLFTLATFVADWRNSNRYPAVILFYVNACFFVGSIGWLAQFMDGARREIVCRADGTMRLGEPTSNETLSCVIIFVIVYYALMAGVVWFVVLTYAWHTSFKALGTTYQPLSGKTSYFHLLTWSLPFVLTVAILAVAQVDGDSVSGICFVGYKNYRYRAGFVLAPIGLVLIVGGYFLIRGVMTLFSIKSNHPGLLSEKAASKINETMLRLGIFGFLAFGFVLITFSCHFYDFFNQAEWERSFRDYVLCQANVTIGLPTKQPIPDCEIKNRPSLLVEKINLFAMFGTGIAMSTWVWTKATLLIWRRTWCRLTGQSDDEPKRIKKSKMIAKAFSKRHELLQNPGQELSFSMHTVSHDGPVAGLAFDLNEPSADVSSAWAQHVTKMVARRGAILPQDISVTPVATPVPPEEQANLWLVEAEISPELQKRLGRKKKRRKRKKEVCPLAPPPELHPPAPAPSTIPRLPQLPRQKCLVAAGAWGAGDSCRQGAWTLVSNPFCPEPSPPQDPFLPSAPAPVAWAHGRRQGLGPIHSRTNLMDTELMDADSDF", "format": "binding", "conditions": "5 nM BODIPY-cyclopamine; concentrations up to 10 μM"}, "[7]": {"test_system": "Gli2 ciliary localization in MEFs", "assay": "Gli2 trafficking to primary cilium in SAG-stimulated MEFs", "format": "cell-based, mouse", "conditions": "co-treatment SAG 20 nM and 5 μM compound"}, "[8]": {"test_system": "primary cilium of NIH3T3 cells", "assay": "Cilium structure and IFT88 in NIH3T3 cells", "format": "cell-based"}, "[9]": {"test_system": "Gli2FL nuclear accumulation", "assay": "Western blot of nuclear full length Gli2 in SAG-stimulated NIH3T3 cells", "format": "cell-based", "conditions": "SAG 100 nM 1.5 h; Egm 10 μM, FSK 30 μM", "how_it_was_run": "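NIH3T3 cells were left unstimulated or stimulated with SAG (100 nM, 1.5 h), alone or with test compound (10 μM) or forskolin (30 μM), then fractionated. Full-length Gli2 was blotted in nuclear (Lamin-A/C control, n = 4) and whole-cell (α-tubulin control, n = 2) fractions. Output was the ratio of normalized nuclear to normalized whole-cell Gli2.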"}, "[10]": {"test_system": "Gli3FL to Gli3R processing", "assay": "Western blot of Gli3 processing in SAG-stimulated C3H10T1/2 cells", "format": "cell-based", "conditions": "SAG 100 nM 24 h; Egm 10 μM, FSK 30 μM", "how_it_was_run": "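C3H10T1/2 cells were left unstimulated or stimulated with SAG (100 nM, 24 h), alone or with test compound (10 μM) or forskolin (30 μM). Whole-cell lysates were immunoblotted for full-length and repressor Gli3, with α-tubulin as loading control and infrared detection; n = 3.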"}, "PKA [11]": {"test_system": "PKA", "assay": "Immunostaining of phospho-T197-PKA in NIH3T3 cells", "format": "cell-based", "conditions": "SAG 20 nM plus 5 μM compound"}, "PKA [12]": {"test_system": "PKA", "assay": "Western blot of phospho-T197-PKA in NIH3T3 whole cell lysates", "format": "cell-based", "conditions": "SAG 20 nM plus 5 μM compound", "how_it_was_run": "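NIH3T3 cells were left unstimulated or treated with SAG (20 nM), with or without test compound (5 μM). Whole-cell lysates were immunoblotted for phospho-T197 PKA catalytic subunit, with α-tubulin as loading control.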"}, "PDE super-family members": {"test_system": "PDE super-family members", "assay": "In vitro PDE activity screen across PDE super-family members", "format": "biochemical", "conditions": "20 μM; PDE4D3 and three other members"}, "PDE4D3": {"target": "PDE4D3 (Homo sapiens, UniProt Q08499)", "sequence (Q08499 1-673 isoform Q08499-2)": "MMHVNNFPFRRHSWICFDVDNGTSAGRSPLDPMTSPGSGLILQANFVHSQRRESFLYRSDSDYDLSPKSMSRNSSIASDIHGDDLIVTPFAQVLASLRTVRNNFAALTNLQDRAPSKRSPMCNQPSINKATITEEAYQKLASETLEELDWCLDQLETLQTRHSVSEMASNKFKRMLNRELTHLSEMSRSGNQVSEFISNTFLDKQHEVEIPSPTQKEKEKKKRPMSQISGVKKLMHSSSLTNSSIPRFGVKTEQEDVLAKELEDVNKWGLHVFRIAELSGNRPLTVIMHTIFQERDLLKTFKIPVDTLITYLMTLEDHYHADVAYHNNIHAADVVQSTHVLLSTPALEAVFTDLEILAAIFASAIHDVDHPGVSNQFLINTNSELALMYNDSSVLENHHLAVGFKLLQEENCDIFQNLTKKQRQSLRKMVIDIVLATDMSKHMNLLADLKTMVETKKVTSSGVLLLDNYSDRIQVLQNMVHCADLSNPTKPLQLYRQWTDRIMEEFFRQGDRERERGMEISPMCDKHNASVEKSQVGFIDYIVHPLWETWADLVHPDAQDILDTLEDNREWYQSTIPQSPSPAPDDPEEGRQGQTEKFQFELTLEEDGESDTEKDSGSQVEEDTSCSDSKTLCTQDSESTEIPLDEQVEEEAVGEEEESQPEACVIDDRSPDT", "assay": "PDE dose-response assay, PDE4D3", "format": "biochemical"}, "PDE3A": {"target": "PDE3A (Homo sapiens, UniProt Q14432)", "sequence (Q14432 whole entry, species assumed)": "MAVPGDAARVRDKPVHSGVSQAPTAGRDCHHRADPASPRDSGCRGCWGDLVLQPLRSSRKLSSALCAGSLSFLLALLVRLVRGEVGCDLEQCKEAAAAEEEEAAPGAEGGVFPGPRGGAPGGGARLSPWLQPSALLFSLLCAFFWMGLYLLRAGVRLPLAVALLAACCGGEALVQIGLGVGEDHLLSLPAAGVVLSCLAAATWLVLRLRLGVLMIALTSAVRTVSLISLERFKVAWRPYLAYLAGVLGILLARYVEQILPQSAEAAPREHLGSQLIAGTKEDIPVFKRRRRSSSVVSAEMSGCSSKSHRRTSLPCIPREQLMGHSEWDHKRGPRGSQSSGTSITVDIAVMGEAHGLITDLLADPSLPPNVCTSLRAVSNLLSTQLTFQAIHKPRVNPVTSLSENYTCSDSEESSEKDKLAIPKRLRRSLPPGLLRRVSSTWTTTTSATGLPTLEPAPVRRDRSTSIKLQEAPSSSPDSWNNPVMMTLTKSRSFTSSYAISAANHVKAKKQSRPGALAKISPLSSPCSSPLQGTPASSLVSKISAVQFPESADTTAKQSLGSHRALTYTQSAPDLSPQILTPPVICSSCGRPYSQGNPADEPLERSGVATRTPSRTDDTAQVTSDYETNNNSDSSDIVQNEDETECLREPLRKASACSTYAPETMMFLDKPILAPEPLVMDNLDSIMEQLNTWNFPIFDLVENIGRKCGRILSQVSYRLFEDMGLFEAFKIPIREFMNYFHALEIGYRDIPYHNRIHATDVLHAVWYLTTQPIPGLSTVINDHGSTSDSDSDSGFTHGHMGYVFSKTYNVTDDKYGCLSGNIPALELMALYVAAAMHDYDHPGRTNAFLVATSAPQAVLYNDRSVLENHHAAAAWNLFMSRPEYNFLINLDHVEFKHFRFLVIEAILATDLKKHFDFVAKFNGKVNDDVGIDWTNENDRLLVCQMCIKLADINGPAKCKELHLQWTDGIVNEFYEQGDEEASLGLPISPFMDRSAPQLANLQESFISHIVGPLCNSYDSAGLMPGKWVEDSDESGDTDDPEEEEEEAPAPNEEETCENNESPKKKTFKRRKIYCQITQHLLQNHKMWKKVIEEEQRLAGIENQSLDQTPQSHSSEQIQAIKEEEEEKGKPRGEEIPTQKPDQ", "assay": "PDE dose-response assay, PDE3A", "format": "biochemical"}, "PDE10A2": {"target": "PDE10A2 (Homo sapiens, UniProt Q9Y233)", "sequence (Q9Y233 267-1055, species assumed)": "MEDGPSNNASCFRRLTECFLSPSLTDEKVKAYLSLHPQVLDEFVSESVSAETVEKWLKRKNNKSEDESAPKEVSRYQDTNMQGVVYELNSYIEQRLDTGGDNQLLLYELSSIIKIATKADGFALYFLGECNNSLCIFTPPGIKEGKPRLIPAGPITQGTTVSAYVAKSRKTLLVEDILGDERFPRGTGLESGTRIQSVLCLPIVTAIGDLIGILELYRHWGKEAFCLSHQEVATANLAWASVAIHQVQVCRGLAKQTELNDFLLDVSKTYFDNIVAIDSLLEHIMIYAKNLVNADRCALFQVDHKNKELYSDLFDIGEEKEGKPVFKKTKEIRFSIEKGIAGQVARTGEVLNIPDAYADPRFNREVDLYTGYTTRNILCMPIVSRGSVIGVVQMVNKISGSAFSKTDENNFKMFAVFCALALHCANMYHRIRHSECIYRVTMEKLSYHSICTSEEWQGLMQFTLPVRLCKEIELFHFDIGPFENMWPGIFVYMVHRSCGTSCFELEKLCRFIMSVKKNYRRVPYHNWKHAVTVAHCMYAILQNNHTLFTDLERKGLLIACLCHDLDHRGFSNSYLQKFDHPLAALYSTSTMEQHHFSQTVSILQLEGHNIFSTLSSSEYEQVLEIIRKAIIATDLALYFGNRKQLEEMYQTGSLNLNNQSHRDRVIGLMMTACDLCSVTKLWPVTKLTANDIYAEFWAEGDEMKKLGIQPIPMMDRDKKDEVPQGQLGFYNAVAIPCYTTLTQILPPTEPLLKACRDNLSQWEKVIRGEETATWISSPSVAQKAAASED", "assay": "PDE dose-response assay, PDE10A2", "format": "biochemical"}, "PDE11A4": {"target": "PDE11A4 (Homo sapiens, UniProt Q9HCR9)", "sequence (Q9HCR9 whole entry, species assumed)": "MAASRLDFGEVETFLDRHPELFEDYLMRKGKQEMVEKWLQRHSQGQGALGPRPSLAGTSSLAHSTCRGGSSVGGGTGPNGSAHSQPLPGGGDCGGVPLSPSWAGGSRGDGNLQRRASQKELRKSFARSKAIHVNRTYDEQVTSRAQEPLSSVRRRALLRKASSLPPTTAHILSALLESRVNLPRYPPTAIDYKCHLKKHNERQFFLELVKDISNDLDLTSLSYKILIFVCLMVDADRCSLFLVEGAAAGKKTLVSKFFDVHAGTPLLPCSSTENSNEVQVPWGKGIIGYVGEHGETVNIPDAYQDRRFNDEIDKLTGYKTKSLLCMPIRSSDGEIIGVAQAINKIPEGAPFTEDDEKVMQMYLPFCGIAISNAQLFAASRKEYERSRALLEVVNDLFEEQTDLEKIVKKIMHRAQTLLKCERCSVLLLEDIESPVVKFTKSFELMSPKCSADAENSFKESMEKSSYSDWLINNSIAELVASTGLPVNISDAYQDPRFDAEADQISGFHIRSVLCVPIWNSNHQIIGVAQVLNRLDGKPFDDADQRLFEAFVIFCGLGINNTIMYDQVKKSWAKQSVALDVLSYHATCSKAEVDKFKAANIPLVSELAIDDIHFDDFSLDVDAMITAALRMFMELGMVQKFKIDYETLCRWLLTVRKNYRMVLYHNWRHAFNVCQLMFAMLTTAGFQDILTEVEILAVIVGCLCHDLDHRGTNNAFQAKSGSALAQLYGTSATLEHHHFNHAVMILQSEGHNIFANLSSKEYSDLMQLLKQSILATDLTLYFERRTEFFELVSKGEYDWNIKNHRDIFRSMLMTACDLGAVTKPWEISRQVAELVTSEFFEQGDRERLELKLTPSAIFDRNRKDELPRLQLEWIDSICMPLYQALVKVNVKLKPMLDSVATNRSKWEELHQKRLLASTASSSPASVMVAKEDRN", "assay": "PDE dose-response assay, PDE11A4", "format": "biochemical"}, "442 kinases": {"test_system": "442 kinases", "assay": "Counter-screen, kinase panel"}, "21 phosphatases": {"test_system": "21 phosphatases", "assay": "Counter-screen, phosphatase panel"}, "[13]": {"test_system": "PDE4D3-induced Hh signaling (Shh-Light2 cells)", "assay": "Hh reporter activity in Shh-Light2 cells transfected with PDE4D3", "format": "cell-based, mouse", "conditions": "5 μM", "how_it_was_run": "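Hh reporter cells were transiently transfected with wild-type PDE4D3, dominant-negative PDE4D3 or empty pCS2 vector as control. Wild-type transfectants received 5 μM test compound. Reporter activity is reported as mean ± SEM and compared with vector control or untreated wild-type transfectants.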"}},
  "data": [
    {"smiles": "CC1=C2C[C@H]3[C@@H](CC=C4C[C@@H](O)CC[C@@]43C)[C@@H]2CC[C@]12O[C@@H]1C[C@H](C)CN[C@H]1[C@H]2C", "note": "[cyclopamine, reference compound]", "values": [
      {"measurement": "Gli1 transcription level", "setting": "[1]", "result": "no inhibition"},
      {"measurement": "Ptc1 transcription level", "setting": "[1]", "result": "no inhibition"}
    ]},
    {"smiles": "C=C(C)Cn1c(SCC(=O)c2cccs2)nc2sc3c(c2c1=O)CCCC3", "note": "[eggmanone, 3-(2-methylallyl)-2-((2-oxo-2-(thiophen-2-yl)ethyl)thio)-5,6,7,8-tetrahydrobenzo[4,5]thieno[2,3-d]pyrimidine-4(3H)-one]", "values": [
      {"measurement": "Ptc1 expression in adaxial cells, pectoral fin fields and somites", "setting": "[2]", "result": "abrogation of the Hh-target gene Patched (Ptc)-1 expression"},
      {"measurement": "Shh-responsive Gli-luciferase reporter activity", "setting": "[3]", "result": "inhibited Hh-inducible Gli-responsive luciferase (Gli-Luc) activity in a dose-dependent manner"},
      {"measurement": "Gli-Luc activity in cells overexpressing Gli2", "setting": "[4]", "result": "retained Gli-Luc activity"},
      {"measurement": "effect on BMP signaling", "setting": "[5]", "result": "not perturbed"},
      {"measurement": "purmorphamine-induced Gli-Luc reporter activity", "setting": "[6]", "result": "inhibited purmorphamine-induced (3 μM) Gli-Luc reporter activity in a dose-dependent manner"},
      {"measurement": "competition for Smo binding with BODIPY-cyclopamine", "setting": "Smo", "result": "failed to compete"},
      {"measurement": "Gli1 transcription level", "setting": "[1]", "result": "significantly reduced"},
      {"measurement": "Ptc1 transcription level", "setting": "[1]", "result": "significantly reduced"},
      {"measurement": "Gli2 localization to primary cilium", "setting": "[7]", "result": "properly localized to the proximal tip of the cilium"},
      {"measurement": "ciliary transport protein IFT88", "setting": "[8]", "result": "remained intact"},
      {"measurement": "cilium structure (Arl13b staining)", "setting": "[8]", "result": "unaffected"},
      {"measurement": "nuclear accumulation of Gli2FL", "setting": "[9]", "result": "inhibited"},
      {"measurement": "Gli3R formation", "setting": "[10]", "result": "restored Gli3R formation"},
      {"measurement": "phospho-T197-PKA at base of primary cilium / basal body", "setting": "PKA [11]", "result": "significant increase in PKA activity at the base of the primary cilium"},
      {"measurement": "p-PKA levels in whole cell lysates", "setting": "PKA [12]", "result": "no significant increase"},
      {"measurement": "inhibition of PDE activity", "setting": "PDE super-family members", "result": "≥ 50", "unit": "%"},
      {"measurement": "IC50", "setting": "PDE4D3", "result": 0.072, "unit": "µM"},
      {"measurement": "selectivity for PDE4D3 over other PDEs", "setting": "PDE4D3; versus PDE3A, PDE10A2, PDE11A4", "result": "40- to 50 fold"},
      {"measurement": "IC50", "setting": "PDE3A", "result": 3, "unit": "µM"},
      {"measurement": "IC50", "setting": "PDE10A2", "result": 3.05, "unit": "µM"},
      {"measurement": "IC50", "setting": "PDE11A4", "result": 4.08, "unit": "µM"},
      {"measurement": "inhibition of kinases in panel", "setting": "442 kinases", "result": "≤ 50", "unit": "%"},
      {"measurement": "inhibition of phosphatases in panel", "setting": "21 phosphatases", "result": "≤ 50", "unit": "%"},
      {"measurement": "Hh reporter activity induced by wild type PDE4D3 overexpression", "setting": "[13]", "result": "abolished"}
    ]},
    {"smiles": "C=C[C@@]1(C)CC(=O)[C@]2(O)[C@@]3(C)[C@@H](O)CCC(C)(C)[C@@H]3[C@H](O)[C@H](OC(C)=O)[C@@]2(C)O1", "note": "[forskolin, reference compound]", "values": [
      {"measurement": "nuclear accumulation of Gli2FL", "setting": "[9]", "result": "inhibited"},
      {"measurement": "Gli3R formation", "setting": "[10]", "result": "restored Gli3R formation"}
    ]},
    {"smiles": "COc1ccc(C2CNC(=O)C2)cc1OC1CCCC1", "note": "(stereo not drawn) [rolipram]", "values": [
      {"measurement": "potency in Gli-Luc reporter assay relative to eggmanone", "setting": "[3]; stimulated with Shh", "result": "lower potency than eggmanone"},
      {"measurement": "Shh-responsive Gli-luciferase reporter activity", "setting": "[3]", "result": "did reduce Hh signaling levels"}
    ]}
  ]
}
